ChEMBL document CHEMBL1132297, “Novel cryptophycin antitumor agents: synthesis and cytotoxicity of fragment "B" analogues” (J Med Chem, 1999)

Test system: CCRF-CEM
Assay: In vitro cytotoxicity against human leukemia CCRF-CEM tumor cell lines
Assay type: functional, cell-based
How it was run: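 Log-phase cells seeded at 4.8×10^4 cells per well in RPMI-1640 with 10% dialyzed FBS and 25 mM HEPES. Compounds were dissolved in DMSO at 0.2 mg/mL, serially diluted 1:3 in DMSO, and added to duplicate wells; DMSO final 0.5%, with DMSO-only control wells. Exposure 72 h at 37 °C, 5% CO2. Suspension cells counted by Coulter counter; IC50 from dose–response curves.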

SMILES	IC50 [nM]
CC(C)C[C@@H]1OC(=O)C(C)(C)CNC(=O)[C@@H]([C@H](C)O)NC(=O)/C=C/C[C@@H]([C@H](C)[C@H]2O[C@@H]2c2ccccc2)OC1=O	1060
CC(C)C[C@@H]1OC(=O)C(C)(C)CNC(=O)[C@@H](Cc2ccc(N)c(Cl)c2)NC(=O)/C=C/C[C@@H]([C@H](C)/C=C/c2ccccc2)OC1=O	500
CC(C)C[C@@H]1OC(=O)C(C)(C)CNC(=O)[C@@H](Cc2ccc(NC(=O)OCC3c4ccccc4-c4ccccc43)cc2)NC(=O)/C=C/C[C@@H]([C@H](C)/C=C/c2ccccc2)OC1=O	> 1200
CC(C)C[C@@H]1OC(=O)C(C)(C)CNC(=O)[C@@H](Cc2ccc(O)c(O)c2)NC(=O)/C=C/C[C@@H]([C@H](C)/C=C/c2ccccc2)OC1=O	1300
CC(C)C[C@@H]1OC(=O)C(C)(C)CNC(=O)[C@@H](CCc2ccccc2)NC(=O)/C=C/C[C@@H]([C@H](C)/C=C/c2ccccc2)OC1=O	1660
COc1ccc(C[C@H]2NC(=O)/C=C/C[C@@H]([C@H](C)C3O[C@@H]3c3ccccc3)OC(=O)[C@H](CC(C)C)OC(=O)C(C)(C)CNC2=O)cc1Cl (stereo not given in full)	0.022
CC(C)C[C@@H]1OC(=O)C(C)(C)CNC(=O)[C@@H](Cc2ccc(O)c(Cl)c2)NC(=O)/C=C/C[C@@H]([C@H](C)/C=C/c2ccccc2)OC1=O	269
CC(C)C[C@@H]1OC(=O)C(C)(C)CNC(=O)[C@@H](Cc2ccccc2)NC(=O)/C=C/C[C@@H]([C@H](C)[C@H]2O[C@@H]2c2ccccc2)OC1=O	0.183
CC(C)C[C@@H]1OC(=O)C(C)(C)CNC(=O)[C@@H](Cc2cccc3ccccc23)NC(=O)/C=C/C[C@@H]([C@H](C)[C@@H]2O[C@H]2c2ccccc2)OC1=O	327
CC(C)C[C@@H]1OC(=O)C(C)(C)CNC(=O)[C@@H](CC2CCCCC2)NC(=O)/C=C/C[C@@H]([C@H](C)/C=C/c2ccccc2)OC1=O	> 1680
CC(C)C[C@@H]1OC(=O)C(C)(C)CNC(=O)[C@@H](Cc2cccnc2)NC(=O)/C=C/C[C@@H]([C@H](C)/C=C/c2ccccc2)OC1=O	997
CC(C)C[C@@H]1OC(=O)C(C)(C)CNC(=O)[C@@H](CCc2ccccc2)NC(=O)/C=C/C[C@@H]([C@H](C)[C@@H]2O[C@H]2c2ccccc2)OC1=O	> 1620
CC(C)C[C@@H]1OC(=O)C(C)(C)CNC(=O)[C@@H](Cc2ccc3ccccc3c2)NC(=O)/C=C/C[C@@H]([C@H](C)/C=C/c2ccccc2)OC1=O	> 1570
CC(C)C[C@@H]1OC(=O)C(C)(C)CNC(=O)[C@@H](Cc2ccc3ccccc3c2)NC(=O)/C=C/C[C@@H]([C@H](C)[C@@H]2O[C@H]2c2ccccc2)OC1=O	866
CC(C)C[C@@H]1OC(=O)C(C)(C)CNC(=O)[C@@H](c2ccc(O)cc2)NC(=O)/C=C/C[C@@H]([C@H](C)/C=C/c2ccccc2)OC1=O	> 1690
CC(C)C[C@@H]1OC(=O)C(C)(C)CNC(=O)[C@H]2CCCN2C(=O)/C=C/C[C@@H]([C@H](C)[C@H]2O[C@@H]2c2ccccc2)OC1=O	1350
CC(C)C[C@@H]1OC(=O)C(C)(C)CNC(=O)[C@@H](Cc2ccc(N)cc2)NC(=O)/C=C/C[C@@H]([C@H](C)[C@H]2O[C@@H]2c2ccccc2)OC1=O	10.1
CC(C)C[C@@H]1OC(=O)C(C)(C)CNC(=O)[C@@H](Cc2ccc(NC(=O)OCC3c4ccccc4-c4ccccc43)cc2)NC(=O)/C=C/C[C@@H]([C@H](C)C2OC2c2ccccc2)OC1=O (stereo not given in full)	115
CC(C)C[C@@H]1OC(=O)C(C)(C)CNC(=O)[C@@H](CC2CCCCC2)NC(=O)/C=C/C[C@@H]([C@H](C)[C@H]2O[C@@H]2c2ccccc2)OC1=O	8.8
CC(C)C[C@@H]1OC(=O)C(C)(C)CNC(=O)[C@@H](c2ccc(O)cc2)NC(=O)/C=C/C[C@@H]([C@H](C)[C@H]2O[C@@H]2c2ccccc2)OC1=O	274
CC(C)C[C@@H]1OC(=O)C(C)(C)CNC(=O)[C@@H](Cc2ccc(N(C)C)c(Cl)c2)NC(=O)/C=C/C[C@@H]([C@H](C)[C@H]2O[C@@H]2c2ccccc2)OC1=O	0.054
CC(C)C[C@@H]1OC(=O)C(C)(C)CNC(=O)[C@@H](Cc2ccc(NC(=O)OCC3c4ccccc4-c4ccccc43)c(Cl)c2)NC(=O)/C=C/C[C@@H]([C@H](C)C2OC2c2ccccc2)OC1=O (stereo not given in full)	15.3
CC(C)C[C@@H]1OC(=O)C(C)(C)CNC(=O)[C@@H](Cc2ccc(O)c(Cl)c2)NC(=O)/C=C/C[C@@H]([C@H](C)[C@H]2O[C@@H]2c2ccccc2)OC1=O	0.52

SMILES	IC50 [nM]
CC(C)C[C@@H]1OC(=O)C(C)(C)CNC(=O)[C@@H](C(C)C)NC(=O)/C=C/C[C@@H]([C@H](C)/C=C/c2ccccc2)OC1=O	> 1850
CC(C)C[C@@H]1OC(=O)C(C)(C)CNC(=O)[C@@H](Cc2ccc(I)cc2)NC(=O)/C=C/C[C@@H]([C@H](C)/C=C/c2ccccc2)OC1=O	607
CC(C)C[C@@H]1OC(=O)C(C)(C)CNC(=O)[C@@H](Cc2ccc3ccccc3c2)NC(=O)/C=C/C[C@@H]([C@H](C)[C@H]2O[C@@H]2c2ccccc2)OC1=O	48
CC(C)C[C@@H]1OC(=O)C(C)(C)CNC(=O)[C@H]2CCCN2C(=O)/C=C/C[C@@H]([C@H](C)/C=C/c2ccccc2)OC1=O	> 1860
CC(C)C[C@@H]1OC(=O)C(C)(C)CNC(=O)CNC(=O)/C=C/C[C@@H]([C@H](C)[C@H]2O[C@@H]2c2ccccc2)OC1=O	> 1940
CC(C)C[C@@H]1OC(=O)C(C)(C)CNC(=O)[C@@H](Cc2cccc3ccccc23)NC(=O)/C=C/C[C@@H]([C@H](C)[C@H]2O[C@@H]2c2ccccc2)OC1=O	35
COc1ccc(C[C@H]2NC(=O)/C=C/C[C@@H]([C@H](C)/C=C/c3ccccc3)OC(=O)[C@H](CC(C)C)OC(=O)C(C)(C)CNC2=O)cc1Cl	13.8
CC(C)C[C@@H]1OC(=O)C(C)(C)CNC(=O)[C@@H](Cc2cccc3ccccc23)NC(=O)/C=C/C[C@@H]([C@H](C)/C=C/c2ccccc2)OC1=O	> 1570
CC(C)C[C@@H]1OC(=O)C(C)(C)CNC(=O)[C@@H](COCc2ccccc2)NC(=O)/C=C/C[C@@H]([C@H](C)/C=C/c2ccccc2)OC1=O	856
CC(C)C[C@@H]1OC(=O)C(C)(C)CNC(=O)[C@@H](Cc2ccc(O)c(Cl)c2)NC(=O)/C=C/C[C@@H]([C@H](C)[C@@H]2O[C@H]2c2ccccc2)OC1=O	31
CC(C)C[C@@H]1OC(=O)C(C)(C)CNC(=O)[C@@H](Cc2ccc(O)cc2)NC(=O)/C=C/C[C@@H]([C@H](C)/C=C/c2ccccc2)OC1=O	734
CC(C)C[C@@H]1OC(=O)C(C)(C)CNC(=O)[C@@H](Cc2ccc(O)cc2)NC(=O)/C=C/C[C@@H]([C@H](C)[C@H]2O[C@@H]2c2ccccc2)OC1=O	4.11
CC(C)C[C@@H]1OC(=O)C(C)(C)CNC(=O)[C@@H](Cc2ccccc2)NC(=O)/C=C/C[C@@H]([C@H](C)/C=C/c2ccccc2)OC1=O	412
CC(C)C[C@@H]1OC(=O)C(C)(C)CNC(=O)[C@@H](COCc2ccccc2)NC(=O)/C=C/C[C@@H]([C@H](C)[C@@H]2O[C@H]2c2ccccc2)OC1=O	975
CC(C)C[C@@H]1OC(=O)C(C)(C)CNC(=O)CNC(=O)/C=C/C[C@@H]([C@H](C)/C=C/c2ccccc2)OC1=O	> 2000
CC(C)C[C@@H]1OC(=O)C(C)(C)CNC(=O)[C@@H](CCc2ccccc2)NC(=O)/C=C/C[C@@H]([C@H](C)[C@H]2O[C@@H]2c2ccccc2)OC1=O	598
CC(C)C[C@@H]1OC(=O)C(C)(C)CNC(=O)[C@@H]([C@H](C)O)NC(=O)/C=C/C[C@@H]([C@H](C)/C=C/c2ccccc2)OC1=O	> 1840
CC(C)C[C@@H]1OC(=O)C(C)(C)CNC(=O)[C@@H](Cc2ccc(N)c(Cl)c2)NC(=O)/C=C/C[C@@H]([C@H](C)[C@H]2O[C@@H]2c2ccccc2)OC1=O	0.58
CC(C)C[C@@H]1OC(=O)C(C)(C)CNC(=O)[C@@H](Cc2ccc(NC(=O)OCC3c4ccccc4-c4ccccc43)c(Cl)c2)NC(=O)/C=C/C[C@@H]([C@H](C)/C=C/c2ccccc2)OC1=O	> 1250
CC(C)C[C@@H]1OC(=O)C(C)(C)CNC(=O)[C@@H](COCc2ccccc2)NC(=O)/C=C/C[C@@H]([C@H](C)[C@H]2O[C@@H]2c2ccccc2)OC1=O	249
CC(C)C[C@@H]1OC(=O)C(C)(C)CNC(=O)[C@@H](Cc2ccc(N)cc2)NC(=O)/C=C/C[C@@H]([C@H](C)/C=C/c2ccccc2)OC1=O	1540
CC(C)C[C@@H]1OC(=O)C(C)(C)CNC(=O)[C@@H](C(C)C)NC(=O)/C=C/C[C@@H]([C@H](C)[C@H]2O[C@@H]2c2ccccc2)OC1=O	> 1800
